Several values for one entry are separate records, joined by “and”; a condition that tells them apart may be missing. Equal values may be shown once.
What was measured:
[1] = system: H4; assay: Tested for its reversal effect on growth of H4 cells at 330+5 ug/mL concentrations of L-aspargine and DL-threo-beta-fluoroaspartate; type: functional
Outline: (§1)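 H4 hepatoma cells seeded at 8×10^3 per 35-mm dish in F 10+ medium. On day 4, the medium was renewed and treatments started, including L-aspartate or L-asparagine. Incubation 72 h, then Lowry total cell protein per dish. Results reported as % of untreated control, mean of duplicate dishes.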

[2] = system: H4; assay: Tested for its reversal effect on growth of H4 cells at 133+5 ug/mL concentrations of L-aspargine and DL-threo-beta-fluoroaspartate; type: functional
Outline: (§2)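 Rat hepatoma H4 cells seeded at 1.4×10^4 per 35-mm dish in MEM+. On day 4, fresh MEM+ was added, with treatments including L-aspartate or L-asparagine. Exposure 66 h, then total cell protein per dish measured by Lowry. Results expressed as % of untreated control protein, mean of duplicate dishes.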

[3] = Distribution of radioactivity derived form [C14]-labeled compound taken up by 7800C1 cells; total uptake; type: ADME
Outline: (§3)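 7800C₁ cells in 100-mm dishes in MEM⁺; on day 4 medium renewed, and 6 h later ¹⁴C-labeled amino acid added to duplicate dishes for 12 h. Washed cells fractionated with 10% trichloroacetic acid (3 h, 0 °C) into acid-soluble material, then hot 5% acid (82 °C, 30 min) to release nucleic acid, leaving a protein pellet on glass-fiber filter. Scintillation counting; nmol/10⁶ cells, mean of duplicates.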

[4] = system: MH1C1; assay: Compound was tested for its uptake by the MH1C1 cells; type: functional
Outline: (§4)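 Cells plated in 100-mm dishes in F 10⁺; on day 4 medium replaced with fresh F 10⁺, and 3 h later ¹⁴C-labeled amino acid added to duplicate dishes. 6 h incubation, then monolayer washed in cold 0.9% NaCl, cells scraped off, and radioactivity counted by liquid scintillation. Uptake expressed as nmol/10⁶ cells from cell counts on untreated dishes; mean of duplicates.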

[5] = system: H4 (Rattus norvegicus); assay: Tested for its reversal effect on growth of H4 cells at 133 ug/mL concentrations of L-aspargine and DL-threo-beta-fluoroaspartate
[6] = system: 7800C1 (Rattus norvegicus); assay: Compound was tested for its uptake by the 7800C1 cells
[7] = Percent recovery form [C14]-labeled compound taken up by 7800C1 cells; type: ADME; details: rat; outline: as §3
[8] = system: H4 (Rattus norvegicus); assay: Compound was tested for its uptake by the H4 cells
[9] = system: Jensen sarcoma; assay: Compound was tested for its uptake by the Jensen sarcoma cells; type: functional, Rattus norvegicus; outline: as §4
[10] = system: H4 (Rattus norvegicus); assay: Tested for its reversal effect on growth of H4 cells at 330 ug/mL concentrations of L-aspargine and DL-threo-beta-fluoroaspartate
[11] = system: GH4-C1; assay: Compound was tested for its uptake by the GH4C1 cells; type: functional, Rattus norvegicus; outline: as §4
[12] = system: MH1C1; assay: Tested for its cytotoxic effect on the growth of the cell strain MH1C1 (1 x 10e 4 (F 10+)) at 50 ug/mL dose; type: functional
Outline: (§5)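 Cells plated in 35-mm dishes at the stated density and medium (F 10+: Ham's F10 + 15% horse serum + 2.5% fetal calf serum; MEM+: Eagle's MEM + 5% horse + 5% fetal calf serum), grown 3 days. All strains then switched to F 10+ before treatment and incubated 4 days. Growth read as total cell protein per dish (Lowry, bovine albumin standard). Single determinations; experiment repeated twice.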

[13] = system: H4; assay: Tested for its reversal effect on growth of H4 cells at 40 ug/mL concentrations of L-aspargine and DL-threo-beta-fluoroaspartate; type: functional; outline: as §1
[14] = system: GH3; assay: Tested for its cytotoxic effect on the growth of the cell strain GH3 (2 x 10e 4 (F 10+)) at 10 ug/mL dose; type: functional, Rattus norvegicus; outline: as §5
[15] = system: 7800C1 cell line; assay: Tested for its cytotoxic effect on the growth of the cell strain 7800C1 (1 x 10e 4 (MEM)) at 10 ug/mL dose; type: functional, Rattus norvegicus; outline: as §5
[16] = system: R5; assay: Tested for its cytotoxic effect on the growth of the cell strain R5 (1 x 10e 3 (F 10+)) at 10 ug/mL dose; type: functional; outline: as §5
[17] = system: GH4-C1; assay: Tested for its cytotoxic effect on the growth of the cell strain GH4C1 (8 x 10e 4 (F 10+)) at 10 ug/mL dose; type: functional, Rattus norvegicus; outline: as §5
[18] = system: GH3; assay: Tested for its cytotoxic effect on the growth of the cell strain GH3 (2 x 10e 4 (F 10+)) at 50 ug/mL dose; type: functional, Rattus norvegicus; outline: as §5
[19] = system: GH4-C1; assay: Tested for its cytotoxic effect on the growth of the cell strain GH4C1 (8 x 10e 4 (F 10+)) at 50 ug/mL dose; type: functional, Rattus norvegicus; outline: as §5
[20] = system: R5; assay: Tested for its cytotoxic effect on the growth of the cell strain R5 (1 x 10e 3 (F 10+)) at 50 ug/mL dose; type: functional; outline: as §5
[21] = system: H4; assay: Tested for its cytotoxic effect on the growth of the cell strain H4 (8 x 10e 3 (MEM)) at 50 ug/mL dose; type: functional; outline: as §5
[22] = system: H4; assay: Tested for its reversal effect on growth of H4 cells at 50 ug/mL concentrations of L-aspargine and DL-threo-beta-fluoroaspartate; type: functional; outline: as §2
[23] = system: 7800C1 cell line; assay: Tested for its cytotoxic effect on the growth of the cell strain 7800C1 (1 x 10e 4 (MEM)) at 50 ug/mL dose; type: functional, Rattus norvegicus; outline: as §5
[24] = system: H4; assay: Tested for its cytotoxic effect on the growth of the cell strain H4 (8 x 10e 3 (MEM)) at 10 ug/mL dose; type: functional; outline: as §5
[25] = system: MH1C1; assay: Tested for its cytotoxic effect on the growth of the cell strain MH1C1 (1 x 10e 4 (F 10+)) at 10 ug/mL dose; type: functional; outline: as §5
[26] = system: GH3; assay: Tested for its cytotoxic effect on the growth of the cell strain GH3 (2 x 10e 4 (F 10+)) at 5 ug/mL dose; type: functional, Rattus norvegicus; outline: as §5
[27] = system: MH1C1; assay: Tested for its cytotoxic effect on the growth of the cell strain MH1C1 (1 x 10e 4 (F 10+)) at 5 ug/mL dose; type: functional; outline: as §5
[28] = system: H4; assay: Tested for its cytotoxic effect on the growth of the cell strain H4 (8 x 10e 3 (MEM)) at 75 ug/mL dose; type: functional; outline: as §5
[29] = system: GH4-C1; assay: Tested for its cytotoxic effect on the growth of the cell strain GH4C1 (8 x 10e 4 (F 10+)) at 5 ug/mL dose; type: functional, Rattus norvegicus; outline: as §5
[30] = system: R5; assay: Tested for its cytotoxic effect on the growth of the cell strain R5 (1 x 10e 3 (F 10+)) at 5 ug/mL dose; type: functional; outline: as §5
[31] = system: 7800C1 cell line; assay: Tested for its cytotoxic effect on the growth of the cell strain 7800C1 (1 x 10e 4 (MEM)) at 5 ug/mL dose; type: functional, Rattus norvegicus; outline: as §5
[32] = system: 7800C1 cell line; assay: Tested for its cytotoxic effect on the growth of the cell strain 7800C1 (1 x 10e 4 (MEM)) at 2 ug/mL dose; type: functional, Rattus norvegicus; outline: as §5
[33] = system: MH1C1; assay: Tested for its cytotoxic effect on the growth of the cell strain MH1C1 (1 x 10e 4 (F 10+)) at 75 ug/mL dose; type: functional; outline: as §5
[34] = system: GH4-C1; assay: Tested for its cytotoxic effect on the growth of the cell strain GH4C1 (8 x 10e 4 (F 10+)) at 75 ug/mL dose; type: functional, Rattus norvegicus; outline: as §5
[35] = system: H4; assay: Tested for its cytotoxic effect on the growth of the cell strain H4 (8 x 10e 3 (MEM)) at 20 ug/mL dose; type: functional; outline: as §5
[36] = system: H4; assay: Tested for its cytotoxic effect on the growth of the cell strain H4 (8 x 10e 3 (MEM)) at 2 ug/mL dose; type: functional; outline: as §5
[37] = system: GH3; assay: Tested for its cytotoxic effect on the growth of the cell strain GH3 (2 x 10e 4 (F 10+)) at 75 ug/mL dose; type: functional, Rattus norvegicus; outline: as §5
[38] = system: MH1C1; assay: Tested for its cytotoxic effect on the growth of the cell strain MH1C1 (1 x 10e 4 (F 10+)) at 20 ug/mL dose; type: functional; outline: as §5
[39] = system: MH1C1; assay: Tested for its cytotoxic effect on the growth of the cell strain MH1C1 (1 x 10e 4 (F 10+)) at 2 ug/mL dose; type: functional; outline: as §5
[40] = system: GH4-C1; assay: Tested for its cytotoxic effect on the growth of the cell strain GH4C1 (8 x 10e 4 (F 10+)) at 2 ug/mL dose; type: functional, Rattus norvegicus; outline: as §5
[41] = system: R5; assay: Tested for its cytotoxic effect on the growth of the cell strain R5 (1 x 10e 3 (F 10+)) at 20 ug/mL dose; type: functional; outline: as §5
[42] = system: GH3; assay: Tested for its cytotoxic effect on the growth of the cell strain GH3 (2 x 10e 4 (F 10+)) at 20 ug/mL dose; type: functional, Rattus norvegicus; outline: as §5
[43] = system: GH3; assay: Tested for its cytotoxic effect on the growth of the cell strain GH3 (2 x 10e 4 (F 10+)) at 2 ug/mL dose; type: functional, Rattus norvegicus; outline: as §5
[44] = system: 7800C1 cell line; assay: Tested for its cytotoxic effect on the growth of the cell strain 7800C1 (1 x 10e 4 (MEM)) at 75 ug/mL dose; type: functional, Rattus norvegicus; outline: as §5
[45] = system: H4; assay: Tested for its cytotoxic effect on the growth of the cell strain H4 (8 x 10e 3 (MEM)) at 5 ug/mL dose; type: functional; outline: as §5
[46] = system: GH4-C1; assay: Tested for its cytotoxic effect on the growth of the cell strain GH4C1 (8 x 10e 4 (F 10+)) at 20 ug/mL dose; type: functional, Rattus norvegicus; outline: as §5
[47] = system: H4; assay: Tested for its reversal effect on growth of H4 cells at 5 ug/mL concentrations of L-aspargine and DL-threo-beta-fluoroaspartate; type: functional
[48] = system: R5; assay: Tested for its cytotoxic effect on the growth of the cell strain R5 (1 x 10e 3 (F 10+)) at 75 ug/mL dose; type: functional; outline: as §5
[49] = system: 7800C1 cell line; assay: Tested for its cytotoxic effect on the growth of the cell strain 7800C1 (1 x 10e 4 (MEM)) at 20 ug/mL dose; type: functional, Rattus norvegicus; outline: as §5
[50] = system: R5; assay: Tested for its cytotoxic effect on the growth of the cell strain R5 (1 x 10e 3 (F 10+)) at 2 ug/mL dose; type: functional; outline: as §5

Structure (SMILES): NC(C(=O)O)C(F)C(=O)O.N[C@@H](CC(=O)O)C(=O)O (mixture of isomers)
- Cell protein in untreated control [1]: 78%
- Cell protein in untreated control [2]: 79%

Structure (SMILES): N[C@@H](CC(=O)O)C(=O)O [ASPARTIC ACID]
- Activity [3]: 21 nM (10e6*cells)-1
- Activity [4]: 0.5 nM (10e6*cells)-1
- Cell protein in untreated control [5]: 115%
- Activity [6]: 13.2 nM (10e6*cells)-1
- Recovery [7]: 83%
- Activity [8]: 23.4 nM (10e6*cells)-1
- Activity [9]: 0.4 nM (10e6*cells)-1
- Cell protein in untreated control [10]: 77%
- Activity [11]: 1.1 nM (10e6*cells)-1

Structure (SMILES): NC(=O)C(F)C(N)C(=O)O (racemic)
- Cell protein [12]: 31 ug dish-1
- Cell protein in untreated control [13]: 17%
- Cell protein [14]: 36 ug dish-1
- Cell protein [15]: 15 ug dish-1
- Cell protein [16]: 85 ug dish-1
- Cell protein [17]: 35 ug dish-1
- Cell protein [18]: 14 ug dish-1
- Cell protein [19]: 16 ug dish-1
- Cell protein [20]: 27 ug dish-1
- Cell protein [21]: 0 ug dish-1
- Cell protein in untreated control [22]: 0%
- Cell protein [23]: 0 ug dish-1
- Cell protein [24]: 0 ug dish-1
- Cell protein [25]: 55 ug dish-1

Structure (SMILES): NC(C(=O)O)C(F)C(=O)O (racemic)
- Cell protein [26]: 23 ug dish-1
- Cell protein [27]: 167 ug dish-1
- Cell protein [28]: 156 ug dish-1
- Cell protein [14]: 104 ug dish-1
- Cell protein [29]: 98 ug dish-1
- Cell protein [15]: 249 ug dish-1
- Cell protein [30]: 98 ug dish-1
- Cell protein [31]: 9 ug dish-1
- Cell protein [16]: 122 ug dish-1
- Cell protein [32]: 10 ug dish-1
- Cell protein [33]: 149 ug dish-1
- Cell protein [17]: 126 ug dish-1
- Cell protein [34]: 126 ug dish-1
- Cell protein [35]: 4 ug dish-1
- Cell protein [36]: 114 ug dish-1
- Cell protein [37]: 61 ug dish-1
- Cell protein [38]: 140 ug dish-1
- Cell protein [39]: 154 ug dish-1
- Cell protein [40]: 96 ug dish-1
- Cell protein [41]: 50 ug dish-1
- Cell protein [42]: 22 ug dish-1
- Cell protein [43]: 69 ug dish-1
- Cell protein [44]: 229 ug dish-1
- Cell protein [45]: 9 ug dish-1
- Cell protein [24]: 150 ug dish-1
- Cell protein [46]: 36 ug dish-1
- Cell protein in untreated control [47]: 0% and 5%
- Cell protein [48]: 90 ug dish-1
- Cell protein [49]: 6 ug dish-1
- Cell protein [25]: 159 ug dish-1
- Cell protein [50]: 128 ug dish-1
